{"data": "Assay results of several laboratories", "target": "Mitogen-activated protein kinase kinase kinase 5 (MAP3K5, Homo sapiens, UniProt Q99683)", "Sequence (Q99683 1-1374, as in one of the studies)": "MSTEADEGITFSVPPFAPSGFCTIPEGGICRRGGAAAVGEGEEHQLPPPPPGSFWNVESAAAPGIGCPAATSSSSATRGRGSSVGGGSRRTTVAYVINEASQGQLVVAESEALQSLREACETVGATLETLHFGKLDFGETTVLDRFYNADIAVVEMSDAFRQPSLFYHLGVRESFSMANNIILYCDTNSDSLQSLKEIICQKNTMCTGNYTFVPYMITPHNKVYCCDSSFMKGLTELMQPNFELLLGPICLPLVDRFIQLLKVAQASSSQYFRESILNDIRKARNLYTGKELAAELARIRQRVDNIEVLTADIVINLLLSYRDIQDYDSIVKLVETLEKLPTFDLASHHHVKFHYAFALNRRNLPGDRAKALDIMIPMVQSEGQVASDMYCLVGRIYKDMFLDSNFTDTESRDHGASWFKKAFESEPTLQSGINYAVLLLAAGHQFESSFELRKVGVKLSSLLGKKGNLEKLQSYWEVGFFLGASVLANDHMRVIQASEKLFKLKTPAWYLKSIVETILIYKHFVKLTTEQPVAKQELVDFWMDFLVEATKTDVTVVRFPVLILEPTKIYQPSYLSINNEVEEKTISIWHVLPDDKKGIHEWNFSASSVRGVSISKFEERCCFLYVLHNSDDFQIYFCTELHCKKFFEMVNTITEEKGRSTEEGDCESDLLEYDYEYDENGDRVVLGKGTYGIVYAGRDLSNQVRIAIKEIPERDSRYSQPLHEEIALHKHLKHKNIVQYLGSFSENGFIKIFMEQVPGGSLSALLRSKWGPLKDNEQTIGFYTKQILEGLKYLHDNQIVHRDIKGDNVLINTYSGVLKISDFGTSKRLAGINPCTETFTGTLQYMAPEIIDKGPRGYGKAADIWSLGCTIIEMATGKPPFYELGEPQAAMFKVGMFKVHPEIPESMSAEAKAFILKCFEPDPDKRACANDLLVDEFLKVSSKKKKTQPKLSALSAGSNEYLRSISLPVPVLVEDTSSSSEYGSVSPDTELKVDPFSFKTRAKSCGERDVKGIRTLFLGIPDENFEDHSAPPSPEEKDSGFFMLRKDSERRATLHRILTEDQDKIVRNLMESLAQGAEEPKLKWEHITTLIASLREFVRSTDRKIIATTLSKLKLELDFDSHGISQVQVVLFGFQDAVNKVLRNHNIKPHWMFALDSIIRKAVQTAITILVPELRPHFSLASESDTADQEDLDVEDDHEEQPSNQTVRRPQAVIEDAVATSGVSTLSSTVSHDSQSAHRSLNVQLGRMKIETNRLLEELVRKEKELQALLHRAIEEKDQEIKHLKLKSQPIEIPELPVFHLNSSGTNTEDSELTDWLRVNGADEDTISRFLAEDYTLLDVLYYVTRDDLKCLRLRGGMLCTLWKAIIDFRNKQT"}
{"Compound": "COCCOc1nc(-c2ccc(Cl)nc2)nc2c1CN(C(=O)c1ncn3ccccc13)CC2", "assay": "cell-free assay, competition with immobilised ligand", "setting": "0.1 µM", "remaining binding [%]": 84}
{"Compound": "COc1cnc(Nc2cccc(S(N)(=O)=O)c2)nc1N1CCN(c2ccccc2)C(=O)C1", "assay": "binding, competition with immobilised ligand", "setting": "1 µM", "remaining binding [%]": 100}
{"Compound": "N#Cc1ccc(Nc2ccc3[nH]c(=O)[nH]c3c2)c(Cl)c1", "assay": "cell-free assay, competition with immobilised ligand", "setting": "1 µM", "remaining binding [%]": 90}
{"Compound": "c1cncc(-c2cccc(Nc3nccc(NC4CCCCC4)n3)c2)c1", "assay": "binding, competition with immobilised ligand", "setting": "10 µM", "remaining binding [%]": 100}
{"Compound": "N[C@H]1CCN(c2nccc(-c3cnn4ncccc34)n2)C1", "assay": "binding", "setting": "1 µM", "remaining binding [%]": 99}
{"Compound": "O=C(NCCCN1CCOCC1)c1ccc(Nc2ncc(Cl)c(-c3ccc(Cl)s3)n2)cc1", "assay": "binding, competition with immobilised ligand", "setting": "1 µM", "remaining binding [%]": 100}
{"Compound": "CN(c1nccc(-c2cnn3ncccc23)n1)C1CC1", "assay": "binding", "setting": "1 µM", "remaining binding [%]": 100}
{"Compound": "COc1ncc2cc3ccccc3nc2c1C#N", "assay": "cell-free assay, competition with immobilised ligand", "setting": "5 µM", "remaining binding [%]": 96}
{"Compound": "Cc1cc(C)c(-n2ccn3nc(-c4cccnc4)cc23)cc1NC(=O)c1cc(C#N)cc(S(F)(F)(F)(F)F)c1", "assay": "cell-free assay, competition with immobilised ligand", "setting": "0.1 µM", "remaining binding [%]": 100}
{"Compound": "Cc1cnn2ncc(-c3ccnc(N(C)C)n3)c2c1", "assay": "binding", "setting": "1 µM", "remaining binding [%]": 100}
{"Compound": "O=C(NCC1CCOCC1)c1n[nH]cc1NC(=O)c1c(F)cccc1F", "assay": "binding, competition with immobilised ligand", "setting": "1 µM", "remaining binding [%]": 87}
{"Compound": "Cn1cc(Cl)c2c(Oc3c(F)cc(Nc4cc(Cl)nc(N)n4)cc3F)ccnc21", "assay": "cell-free assay, competition with immobilised ligand", "setting": "0.1 µM", "remaining binding [%]": 97}
{"Compound": "C[C@H]1CCN(c2nccc(-c3cnn4ncccc34)n2)C1", "assay": "binding", "setting": "1 µM", "remaining binding [%]": 100}
{"Compound": "CCCOc1ccc([C@@H]2[C@@H](C(=O)O)[C@H](c3ccc4c(c3)OCO4)CN2CC(=O)Nc2c(CC)cccc2CC)cc1", "assay": "cell-free assay, competition with immobilised ligand", "setting": "1 µM", "remaining binding [%]": 97}
{"Compound": "O=C(NCCCN1CCOCC1)c1ccc(Nc2nccc(-c3cc4ccccc4s3)n2)cc1", "assay": "binding, competition with immobilised ligand", "setting": "1 µM", "remaining binding [%]": 100}
{"Compound": "COc1cc(-c2cn(C3CCc4ccccc4N(CC(F)(F)F)C3=O)nn2)ccc1-n1ccc(C)n1 (stereo not drawn)", "assay": "cell-free assay, competition with immobilised ligand", "setting": "1 µM", "remaining binding [%]": 100}
{"Compound": "COc1cnc(Nc2cccc(S(N)(=O)=O)c2)nc1N1CCN(c2ccccc2)CC1", "assay": "binding, competition with immobilised ligand", "setting": "1 µM", "remaining binding [%]": 100}
{"Compound": "CN(C)c1nccc(-c2cnn3ncccc23)n1", "assay": "binding", "setting": "1 µM", "remaining binding [%]": 87}
{"Compound": "Nc1ncc2c(n1)-c1c([nH]c3ccc(C#CC4CC4)cc13)CCCC2", "assay": "binding, competition with immobilised ligand", "setting": "1 µM", "remaining binding [%]": 100}
{"Compound": "O=C(c1ccc(Nc2ncc(Cl)c(-c3ccc(Cl)s3)n2)cc1)N1CCC(N2CCCC2)CC1", "assay": "binding, competition with immobilised ligand", "setting": "1 µM", "remaining binding [%]": 100}
{"Compound": "c1cnn2ncc(-c3ccnc(N4CCC45COC5)n3)c2c1", "assay": "binding", "setting": "1 µM", "remaining binding [%]": 100}
